Experiments:
[1] = system: Norwalk virus; experiment: Antiviral activity against Norwalk virus infected in human HG23 cells assessed as inhibition of viral replication after 24 hrs by qRT-PCR; assay type: functional; conditions: HG23, 24 h, read-out: ED50 (the source's name)
Method in brief: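 HG23 cells (Norwalk virus replicon-bearing), one day old at 80–90% confluence, exposed to graded compound levels from 0 (mock-DMSO) to 10 µM. NV genome quantified by qRT-PCR; ED50 for genome levels taken at 24 h post-treatment. Values averaged over at least two independent experiments, mean ± standard deviation.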

[2] = Cytotoxicity against human HG23 cells after 48 hrs; assay type: cell-based; conditions: read-out: TD50
Method in brief: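 Replicon-harboring HG23 cells exposed to graded compound levels from 0 (mock-DMSO) to 320 µM for 48 h. Viability read with a commercial cell cytotoxicity assay kit, and the median toxic dose (TD50) was calculated from it.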

Compound	EC50 [1] [µM]	CC50 at 48 h [2] [µM]
CCCCc1ccc(CN2CCNS2(=O)=O)cc1	> 10	–
O=S1(=O)N(CCN2CCOCC2)CCN1Cc1cccc(Oc2ccccc2)c1	–	49
O=S1(=O)NCCN1Cc1cccc(Oc2ccccc2)c1	4.1	50
O=S1(=O)NCCN1Cc1cccc(Oc2ccc(F)cc2)c1	> 10	98
O=S1(=O)NCCN1Cc1cccc(OCc2ccccc2)c1	5.2	18
O=S1(=O)NCCN1Cc1cccc(O)c1	> 10	–
O=S1(=O)NCCN1Cc1ccc(Oc2ccccc2)cc1	5.8	57
CCCOc1ccc(CN2CCNS2(=O)=O)cc1	5.2	96
O=S1(=O)NCCN1Cc1ccc(OCc2ccccc2)cc1	9.8	159
CCOc1ccc(CN2CCNS2(=O)=O)cc1	> 10	–
CC(C)Oc1ccc(CN2CCNS2(=O)=O)cc1	> 10	–
CCCCOc1ccc(CN2CCNS2(=O)=O)cc1	9.5	–
CCCc1ccc(CN2CCNS2(=O)=O)cc1	> 10	–
CC(C)Cc1ccc(CN2CCNS2(=O)=O)cc1	9.7	–
CSc1ccc(CN2CCNS2(=O)=O)cc1	> 10	–
O=S1(=O)NCCN1Cc1ccc(OC(F)(F)F)cc1	> 10	–
O=S1(=O)NCCN1Cc1cccc(OC(F)(F)F)c1	> 10	–
O=S1(=O)NCCN1Cc1cccc(Cl)c1	> 10	–
COc1cccc(CN2CCNS2(=O)=O)c1	> 10	–
COc1ccc(CN2CCNS2(=O)=O)cc1	> 10	–
O=S1(=O)NCCN1Cc1ccc(Cl)cc1	> 10	–
COC(=O)CCCCCCN1CCN(Cc2cccc(Oc3ccccc3)c2)S1(=O)=O	> 10	–
O=C(O)CCCCCCN1CCN(Cc2cccc(Oc3ccccc3)c2)S1(=O)=O	> 10	–
O=S1(=O)N(Cc2ccccc2)CCN1Cc1cccc(Oc2ccccc2)c1	> 10	–
O=S1(=O)N(Cc2ccc(F)cc2)CCN1Cc1cccc(Oc2ccccc2)c1	> 10	–
O=S1(=O)N(CCN2CCCCC2)CCN1Cc1cccc(Oc2ccccc2)c1	4.3	9.8

Now from value to compound, other results behind:

EC50 [1] [µM]	Compound	CC50 at 48 h [2] [µM]
> 10	CC(C)(C)OC(=O)N1CCN(Cc2cn(Cc3ccccc3)nn2)S1(=O)=O	–
9.8	COc1ccc(Cn2cc(CN3CCN(C(=O)OC(C)(C)C)S3(=O)=O)nn2)cc1	–
> 10	O=S1(=O)NCCN1Cc1cn(Cc2ccccc2)nn1	–
> 10	COc1ccc(Cn2cc(CN3CCNS3(=O)=O)nn2)cc1	–
> 10	O=S1(=O)NCCN1CC1CCCN(Cc2ccccc2)C1 (configuration not stated)	–
> 10	COC(=O)CN1CCN(Cc2cccc(Oc3ccccc3)c2)S1(=O)=O	–
> 10	COC(=O)CCN1CCN(Cc2cccc(Oc3ccccc3)c2)S1(=O)=O	–
> 10	COC(=O)CCCN1CCN(Cc2cccc(Oc3ccccc3)c2)S1(=O)=O	–
9.7	COC(=O)CCCCN1CCN(Cc2cccc(Oc3ccccc3)c2)S1(=O)=O	46
> 10	COC(=O)c1ccc(CN2CCN(Cc3cccc(Oc4ccccc4)c3)S2(=O)=O)cc1	–
7.8	O=C(O)CN1CCN(Cc2cccc(Oc3ccccc3)c2)S1(=O)=O	48
> 10	O=C(O)CCN1CCN(Cc2cccc(Oc3ccccc3)c2)S1(=O)=O	–
> 10	O=C(O)CCCN1CCN(Cc2cccc(Oc3ccccc3)c2)S1(=O)=O	–
6.1	O=C(O)CCCCN1CCN(Cc2cccc(Oc3ccccc3)c2)S1(=O)=O	100
> 10	O=C(O)c1ccc(CN2CCN(Cc3cccc(Oc4ccccc4)c3)S2(=O)=O)cc1	–
> 10	CN1CCN(Cc2cccc(Oc3ccccc3)c2)S1(=O)=O	–
> 10	CCN1CCN(Cc2cccc(Oc3ccccc3)c2)S1(=O)=O	–
> 10	N#CCN1CCN(Cc2cccc(Oc3ccccc3)c2)S1(=O)=O	–
8.1	O=S1(=O)N(Cc2cccnc2)CCN1Cc1cccc(Oc2ccccc2)c1	53
> 10	NC(=O)CN1CCN(Cc2cccc(Oc3ccccc3)c2)S1(=O)=O	–

From ChEMBL document CHEMBL1833900, “Potent inhibition of Norwalk virus by cyclic sulfamide derivatives” (Bioorg Med Chem, 2011)
